NSD2 HMT inh: NSD2 histone methyltransferase inhibitors, primary screen, biochemical, AlphaScreen, single concentration, set 2; Histone-lysine N-methyltransferase NSD2 (Homo sapiens), O96028; NSD2 peptide methylation, 120 min; inhibition, % at 12.5 µM; 0.54% of 310,000 active; AID 743445, 2014; in the data active = inhibition above about 50%
Fh CTSL1 inh: Fasciola hepatica cathepsin L1 inhibitors, primary screen, counter-screen for PFM18AAP inhibitor project, biochemical, QFRET, fluorogenic peptide substrate. inhibition, % at 5.96 µM. recombinant F. hepatica cathepsin L1, Z-Leu-Arg-MCA fluorescence. 0.49% of 300,000 active;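 active = inhibition above the mean of all tested compounds plus 3 SD, set per screening campaign, cut at about 17% in these data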;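 note: 0% = plate median of test compound wells and 100% = 1 µM Z-Phe-Ala-diazomethylketone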
TDP2 absorb: human TDP2 enzyme inhibitors, primary screen, biochemical, epi absorbance, recombinant enzyme; inhibition, % at 12.8 µM; 0.34% of 370,000 active; T5PNP hydrolysis, p-nitrophenol absorbance 415 nm; Tyrosyl-DNA phosphodiesterase 2 (Homo sapiens), O95551;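 active = inhibition above the mean of all tested compounds plus 3 SD, set per campaign, cut at about 25% in these data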;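 note: 0% = DMSO with enzyme and 100% = buffer with substrate but no TDP2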
Target sequence (O95551 whole entry, looked up): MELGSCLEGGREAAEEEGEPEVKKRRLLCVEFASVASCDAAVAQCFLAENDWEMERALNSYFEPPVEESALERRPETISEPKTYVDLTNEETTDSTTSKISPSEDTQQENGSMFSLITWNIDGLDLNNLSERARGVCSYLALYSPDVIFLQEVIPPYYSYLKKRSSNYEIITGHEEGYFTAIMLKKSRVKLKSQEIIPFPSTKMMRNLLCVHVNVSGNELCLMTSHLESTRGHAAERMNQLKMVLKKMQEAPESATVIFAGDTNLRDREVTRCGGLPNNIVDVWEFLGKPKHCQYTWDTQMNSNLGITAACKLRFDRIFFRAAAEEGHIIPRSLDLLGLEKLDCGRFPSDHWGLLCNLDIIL
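System: recombinant human TDP2 / Amount: 120 nM TDP2 per well / Also added: 5 mM T5PNP chromogenic substrate / Doses: 12.8 µM single point, 1% DMSO / Incubation: 2 h at 37 °C / Detection: p-Nitrophenol epi absorbance / Evaluation: % inhibition relative to enzyme-containing and enzyme-free wells / Repeats: singlicate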
UBC9 SUMO inh: inhibitors of in vitro SUMOylation cascade, primary screen, biochemical, HTRF, uHTS; HTRF SUMOylation assay, SAE1/SAE2 + UBC9; 0.36% of 290,000 active; SUMO-conjugating enzyme UBC9 (Homo sapiens), P63279; inhibition, % at 35 µM; AID 2006, 2009; in the data active = inhibition above about 50%, passing the limit was not always enough
Target sequence (P63279 whole entry, looked up): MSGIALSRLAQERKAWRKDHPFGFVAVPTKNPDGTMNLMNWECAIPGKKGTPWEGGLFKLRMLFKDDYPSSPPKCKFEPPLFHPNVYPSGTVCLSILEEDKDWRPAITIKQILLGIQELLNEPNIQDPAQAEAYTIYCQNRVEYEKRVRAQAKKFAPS
Active calls of the source: *; / = no result given. The list is not random: actives were taken first. Their share in the collection is about 1.2%.

SMILES	NSD2 HMT inh	Fh CTSL1 inh	TDP2 absorb	UBC9 SUMO inh
CN(C(=O)Nc1ccccc1)C1CCS(=O)(=O)C1 (configuration not stated)	-1.2	-0.8	-1.5	8.9
Cc1cc(=O)c(C(=O)Nc2cccc(C(=O)NC3CC3)c2)nn1-c1ccccc1	-0.3	/	4.4	/
CSc1ncccc1C(=O)Nc1ncc(C)s1	4.2	-1.3	10.8	7.1
O=c1c2ccccc2oc2nc3ccn(Cc4ccncc4)c(=O)c3cc12	/	/	/	68.5*
CC(=O)NCc1ccc(C(=O)COC(=O)c2ccc(C#N)cc2)o1	3.7	/	/	/
Oc1cccc(/C=N/Nc2ncnc3c2ncn3Cc2ccccc2)c1	1.0	5.5	-0.4	5.0
O=C(O)c1ccccc1NS(=O)(=O)c1ccc(NNC(=S)Nc2ccc(OC(F)F)cc2)c([N+](=O)[O-])c1	109.5*	/	4.5	35.2
CC(C)(C)CN1CCC(Oc2cccc(C(=O)N3CCNC(=O)C3(C)C)c2)CC1	-1.4	18.5*	12.2	1.8
Cc1ccc(C)c(NC(=O)COC(=O)CNC(=O)C2CCCCC2)c1	-4.5	/	8.0	/
Cc1cccc(N2CC(C(=O)Nc3ccc(S(=O)(=O)N4CCCCC4)cc3)CC2=O)c1C (configuration not stated)	/	-0.5	-8.4	-5.3
CCC1(O)CC2CN(CCc3c([nH]c4ccccc34)C(C(=O)OC)(c3cc4c(cc3OC)N(C=O)C3C(O)(C(=O)OC)C(OC(C)=O)C5(CC)C=CCN6CCC43C65)C2)C1 (configuration not stated)	10.2	/	1.1	/
O=C(CSc1nc2ccccc2c(=O)n1-c1ccccc1)N1CCCc2ccccc21	20.3	36.0*	-14.3	-7.0
O=S(=O)(c1ccccc1)N1CCN(S(=O)(=O)c2ccc3c(c2)OCCO3)CC1	-0.9	/	0.3	/
O=C(Nc1ccccc1)c1cn(CCBr)cn1	18.3	-2.3	-16.2	/
Cn1c(SCC(=O)Nc2ccc3[nH]c(=O)[nH]c3c2)nnc1-c1ccccc1	0.9	0.0	-4.7	3.4
Cc1nc(S/C(=C/c2ccc(OCc3ccc(C(=O)O)cc3)cc2)C(=O)O)n[nH]1	8.9	3.9	-10.0	58.4*
CCCc1nc2ccc(C(=O)OC)cn2c1Cc1ccccc1OC	/	/	4.9	/
O=C(Nc1cccc2nsnc12)c1ccc(-c2cccc(Cl)c2)o1	6.8	5.8	8.0	59.7*
CC1CCN(C2=C(NS(=O)(=O)c3ccc(Cl)cc3)C(=O)c3ccccc3C2=O)CC1	14.3	3.1	-0.8	37.1
O=C(NCCN1CCc2ccccc2C1)Nc1ccc([N+](=O)[O-])cc1	1.0	-5.1	-4.7	57.6*
Cc1ccc(NC(=S)NNc2ccc([N+](=O)[O-])cc2S(=O)(=O)Nc2ccccc2C(=O)O)cc1C	43.9	3.7	-3.6	22.2
CCOC(=O)c1c(S(=O)(=O)NCC(=O)Nc2ccccc2OC)c(C)n(C)c1C	-1.3	-12.2	4.0	-7.8
CC(C)C[C@H]1COc2cc(N3CCSCC3)ccc2S(=O)(=O)N1C	/	/	12.4	/
COc1ccc(-c2nc3c(-c4ccccc4)cnn3cc2C)cc1F	-1.6	20.3*	3.1	24.1
CCn1c(NC)cc(=O)n(C)c1=O	-0.5	-2.8	-2.2	14.9
SMILES	NSD2 HMT inh	Fh CTSL1 inh	TDP2 absorb	UBC9 SUMO inh
Cc1ccccc1N1CCN(Cc2ccc([N+](=O)[O-])o2)CC1	5.6	0.7	5.7	9.3
CCOc1ccccc1NC(=O)c1cccc(NC(=O)c2cccnc2)c1	-0.2	/	/	/
CCOC(=O)C1CCN(C2=C(NS(=O)(=O)c3ccc(Cl)cc3)C(=O)c3ccccc3C2=O)CC1	66.9*	-2.6	17.8	37.8
CC(C)C[C@H](NC(=O)OC(C)(C)C)C(=O)N[C@@H](CO)[C@H](O)[C@@H]1C[C@@H]1C(=O)NC1CCCCC1	/	32.9*	-8.3	-11.2
COc1ccc(S(=O)(=O)N(C)C[C@@H]2Oc3c(NC(=O)Nc4cccc5ccccc45)cccc3C(=O)N([C@@H](C)CO)C[C@H]2C)cc1	/	/	-3.8	/
O=C(NN=Cc1cccc(OCc2ccccc2)c1)c1cc(-c2ccc(Cl)cc2)n[nH]1	2.3	/	-9.0	/
O=C(OCC(O)C(O)C(O)C(SCc1ccccc1)SCc1ccccc1)c1ccccc1 (configuration not stated)	-2.9	/	-5.9	/
Cc1cccc(CS(=O)(=O)c2nnc([C@H](Cc3ccccc3)NC(=O)OC(C)(C)C)o2)c1	/	31.1*	/	32.1
Cc1cnc(C(=O)OCC(=O)Nc2ccc(OCc3ccccc3)cc2)cn1	-0.2	/	6.8	/
CN(c1ncc(C(F)(F)F)cc1Cl)n1cc(C(N)=O)c2ccccc2c1=O	110.1*	-1.7	7.0	18.9
Cc1ccc2c(SCC(=O)NCc3ccco3)nc(-c3ccc(F)cc3)nc2c1	0.3	-0.3	6.7	59.0*
Nc1ncnc2c1ncn2[C@@H]1O[C@H](CNC(=O)[C@@H](N)Cc2ccc(C(=O)c3ccccc3)cc2)[C@@H](O)[C@H]1O	/	/	-11.4	/
FC(F)(F)c1ccccc1NC(=S)Nc1cccc2cnccc12	95.9*	/	23.2	94.7
COC(=O)C1=C(C)N(C)C(C)=C(C(=O)OC)C1c1ccc(C(=O)OC)cc1	-0.7	0.3	6.7	-11.0
Cc1cc2c(=Cc3ccc(N(C)C)cc3)c3ccccc3n2[n+]1C	54.7*	/	5.9	/
COc1ccc(Cc2nnc(NC(=O)c3ccccc3F)s2)cc1OC	0.6	-2.1	9.0	92.6*
Cc1ccc2[nH]c(O)c(N=NC(=O)c3ccc(NS(=O)(=O)c4cccs4)cc3)c2c1	0.3	3.1	7.5	45.5
COC(=O)CS(=O)(=O)c1nnc([C@H](Cc2ccccc2)NC(=O)OC(C)(C)C)o1	0.7	24.0*	2.4	8.5
CC1C(=O)N(Cc2cn(CCC3OCCO3)nn2)CCS(=O)(=O)N1Cc1ccc(-c2ccccc2)cc1 (configuration not stated)	/	/	9.4	/
Cc1ccc(-n2c(O)c(C=Nc3ccccc3-c3n[nH]c(=S)[nH]c3=O)c3ccccc3c2=O)c(C)c1	36.1	1.9	2.1	53.3*
O=C(/C=C/c1ccc(Cl)cc1Cl)Nc1ccc(-c2nnc3n2CCCCC3)cc1	-0.1	/	/	/
Cc1ccc2c(c1)N(CC(=O)N1CCCCC1c1cccnc1)C(=O)CO2 (configuration not stated)	-4.6	18.2*	-4.4	5.6
Oc1ccc(/C=N/NC(=S)N2CCOCC2)cc1	-34.7	16.7*	0.2	5.4
N#Cc1ccc(NC(=O)COC(=O)CNC(=O)C2CCCCC2)cc1	-6.8	30.6*	-6.2	-9.5
COc1ccc2oc(=O)c(C(=O)NCC3CCCO3)cc2c1 (configuration not stated)	-5.3	8.5	8.7	51.6*
CC(=O)N(CN1C(=O)c2ccccc2C1=O)c1cccc(C)c1	0.6	-1.1	3.0	21.6

Assay outcomes from PubChem.
